According to BindingDB's records for doi:10.1016/j.bmcl.2005.03.058 (Wyeth Research, 2005):

Columns and labels:
[1] = biological target: T1, UDP-N-acetylenolpyruvoylglucosamine reductase (Escherichia coli (strain K12), UniProt P08373); experiment: Inhibitory concentration against MurB enzyme in Escherichia coli
T1 sequence (P08373 whole entry): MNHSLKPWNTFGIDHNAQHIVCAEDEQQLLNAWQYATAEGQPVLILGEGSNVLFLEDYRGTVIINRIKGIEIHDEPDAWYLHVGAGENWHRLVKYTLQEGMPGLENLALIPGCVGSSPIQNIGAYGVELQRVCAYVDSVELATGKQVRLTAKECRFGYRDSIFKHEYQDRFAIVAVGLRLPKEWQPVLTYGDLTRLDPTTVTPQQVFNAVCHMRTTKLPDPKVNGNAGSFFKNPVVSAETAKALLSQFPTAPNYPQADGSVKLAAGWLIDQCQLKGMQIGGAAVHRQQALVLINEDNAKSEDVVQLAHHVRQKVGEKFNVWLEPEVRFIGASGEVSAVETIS
Summary of the method: (§1)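 Enzyme (20 nM) preincubated 20 min with inhibitor, then substrates added to final 50 µM EP-UNAG and 100 µM NADPH. Activity followed spectrophotometrically. At least six inhibitor concentrations between 1.5 and 50 µM per compound. IC50 from sigmoid Hill curve fit (0–100).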

[2] = biological target: UDP-N-acetylglucosamine 1-carboxyvinyltransferase (Escherichia coli (strain K12), UniProt P0A749); experiment: Inhibitory concentration against MurA enzyme in Escherichia coli
Summary of the method: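 Enzyme preincubated with inhibitor 10 min at 37 °C before substrates were added. Reaction ran 30 min at 37 °C and was stopped with malachite green reagent (0.03% malachite green, 1.4% ammonium molybdate, 1.3 N HCl) for phosphate read-out.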

[3] = biological target: T2, UDP-N-acetylenolpyruvoylglucosamine reductase (Staphylococcus aureus, UniProt P61431); experiment: Inhibitory concentration against MurB enzyme in Staphylococcus aureus; summary of the method: as §1
T2 sequence (P61431 whole entry): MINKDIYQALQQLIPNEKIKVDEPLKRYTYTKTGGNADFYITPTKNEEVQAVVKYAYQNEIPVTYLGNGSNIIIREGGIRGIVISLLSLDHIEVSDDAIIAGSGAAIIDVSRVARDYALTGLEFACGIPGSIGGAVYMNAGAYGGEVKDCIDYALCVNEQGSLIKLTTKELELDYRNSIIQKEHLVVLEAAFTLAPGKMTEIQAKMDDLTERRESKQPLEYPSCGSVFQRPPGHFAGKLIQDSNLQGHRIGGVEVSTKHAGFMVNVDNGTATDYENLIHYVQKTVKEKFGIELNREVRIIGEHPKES

Chain of UDP-N-acetylglucosamine 1-carboxyvinyltransferase (P0A749 whole entry): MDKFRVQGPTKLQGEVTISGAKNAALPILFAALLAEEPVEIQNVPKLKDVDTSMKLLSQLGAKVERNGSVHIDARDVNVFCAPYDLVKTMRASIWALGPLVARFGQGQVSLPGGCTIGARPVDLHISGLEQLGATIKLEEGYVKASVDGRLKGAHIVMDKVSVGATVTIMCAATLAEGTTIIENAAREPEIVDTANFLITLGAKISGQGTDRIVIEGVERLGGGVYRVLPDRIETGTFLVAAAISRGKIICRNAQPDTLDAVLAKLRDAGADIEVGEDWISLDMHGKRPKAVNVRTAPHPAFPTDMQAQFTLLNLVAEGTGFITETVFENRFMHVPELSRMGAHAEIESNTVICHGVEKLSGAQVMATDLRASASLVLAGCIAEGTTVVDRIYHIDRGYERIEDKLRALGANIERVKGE

IC50 [1] [µM]	IC50 [2] [µM]	IC50 [3] [µM]	Structure (SMILES)
> 50	> 50		O=c1c(Cc2ccccc2)c(O)n(-c2ccc(Cl)cc2)n1-c1ccc(Cl)cc1 [4-Benzyl-1,2-bis-(4-chloro-phenyl)-pyrazolidine-3,5-dione]
> 50	> 50	> 50	O=c1c(Cc2ccccc2Cl)c(O)n(-c2ccc(Cl)cc2)n1-c1ccc(Cl)cc1 [4-(2-Chloro-benzyl)-1,2-bis-(4-chloro-phenyl)-pyrazolidine-3,5-dione]
> 50	> 50		CCN(CC)CCc1c(O)n(-c2ccc(Cl)cc2)n(-c2ccc(Cl)cc2)c1=O [1,2-Bis-(4-chloro-phenyl)-4-(2-diethylamino-ethyl)-pyrazolidine-3,5-dione]
50	> 50		COc1cccc(Cc2c(O)n(-c3ccc(Cl)cc3)n(-c3ccc(Cl)cc3)c2=O)c1 [1,2-Bis-(4-chloro-phenyl)-4-(3-methoxy-benzyl)-pyrazolidine-3,5-dione]
> 50	> 50	> 50	CCN(CCc1c(O)n(-c2ccc(Cl)cc2)n(-c2ccc(Cl)cc2)c1=O)Cc1ccccc1 [4-[2-(Benzyl-ethyl-amino)-ethyl]-1,2-bis-(4-chloro-phenyl)-pyrazolidine-3,5-dione]
50	> 50		CCC(CC)Cc1c(O)n(-c2ccc(Cl)cc2)n(-c2ccc(Cl)cc2)c1=O [1,2-Bis-(4-chloro-phenyl)-4-(2-ethyl-butyl)-pyrazolidine-3,5-dione]
